In data set [1] the target is D(2) dopamine receptor (Homo sapiens) (UniProt P14416). The data set can be described thus: Inhibition of D2S receptor at 10 uM by radioligand displacement assay. The procedure, abridged: (§1)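 Off-target radioligand binding panel. Test compound at 10 µM. Each assay had at least 6 control wells, with or without vehicle, for soluble compounds. Values are percent inhibition of radioligand binding. ≥50% inhibition was scored as a positive response.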
Background: In a radioligand displacement assay an active substance lowers the binding of a labelled ligand.

Data set [2] concerns the target Melanocortin receptor 4 (Homo sapiens) (UniProt P32245). The data set can be described thus: Inhibition of MC4 receptor at 10 uM by radioligand displacement assay. A digest of the protocol:
as §1

The target in data set [3] is Neuropeptide Y receptor type 2 (Homo sapiens) (UniProt P49146). The data set can be described thus: Inhibition of Y2 receptor at 10 uM by radioligand displacement assay. A digest of the protocol: as §1
Neuropeptide Y receptor type 2 (Homo sapiens), sequence (P49146 whole entry): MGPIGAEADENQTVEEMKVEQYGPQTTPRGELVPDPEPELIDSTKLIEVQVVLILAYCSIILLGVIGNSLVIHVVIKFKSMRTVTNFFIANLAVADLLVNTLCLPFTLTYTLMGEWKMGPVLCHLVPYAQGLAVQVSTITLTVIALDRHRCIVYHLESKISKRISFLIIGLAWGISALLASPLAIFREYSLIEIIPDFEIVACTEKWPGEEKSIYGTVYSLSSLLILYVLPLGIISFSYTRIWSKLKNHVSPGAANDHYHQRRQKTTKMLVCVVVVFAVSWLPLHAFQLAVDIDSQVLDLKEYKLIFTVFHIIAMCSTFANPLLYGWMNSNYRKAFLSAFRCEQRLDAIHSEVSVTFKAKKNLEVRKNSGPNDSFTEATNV
Data set [4] concerns the target Kappa-type opioid receptor (Homo sapiens) (UniProt P41145). The data set can be described thus: Inhibition of Kappa opioid receptor at 10 uM by radioligand displacement assay. A digest of the protocol:
as §1

The target in data set [5] is Mu-type opioid receptor (Homo sapiens) (UniProt P35372). The data set is described as follows: Inhibition of Mu opioid receptor at 10 uM by radioligand displacement assay. A digest of the protocol: as §1
Mu-type opioid receptor (Homo sapiens), sequence (P35372 whole entry): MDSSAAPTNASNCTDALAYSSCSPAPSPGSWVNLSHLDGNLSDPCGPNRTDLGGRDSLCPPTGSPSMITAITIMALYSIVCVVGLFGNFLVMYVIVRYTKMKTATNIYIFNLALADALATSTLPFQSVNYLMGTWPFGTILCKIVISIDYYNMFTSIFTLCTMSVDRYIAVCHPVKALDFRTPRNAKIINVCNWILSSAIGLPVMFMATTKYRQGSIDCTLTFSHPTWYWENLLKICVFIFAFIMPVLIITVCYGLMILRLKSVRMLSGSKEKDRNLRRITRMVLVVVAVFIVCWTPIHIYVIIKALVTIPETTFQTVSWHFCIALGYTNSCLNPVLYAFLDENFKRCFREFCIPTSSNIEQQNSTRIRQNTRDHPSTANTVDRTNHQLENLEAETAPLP
Data set [6] addresses Nociceptin receptor (Homo sapiens) (UniProt P41146). The data set can be described thus: Inhibition of NOP receptor at 10 uM by radioligand displacement assay. A digest of the protocol:
as §1

Data set [7] addresses 5-hydroxytryptamine receptor 1B (Homo sapiens) (UniProt P28222). The data set is described as follows: Inhibition of 5HT1b receptor at 10 uM by radioligand displacement assay. A digest of the protocol: as §1
For data set [8], the target named is 5-hydroxytryptamine receptor 2B (Homo sapiens) (UniProt P41595). The data set is described as follows: Inhibition of 5HT2b receptor at 10 uM by radioligand displacement assay. A digest of the protocol:
as §1

Data set [9] addresses 5-hydroxytryptamine receptor 7 (Homo sapiens) (UniProt P34969). The data set is described as follows: Inhibition of 5HT7 receptor at 10 uM by radioligand displacement assay. A digest of the protocol:
as §1

For data set [10], the target named is Sodium-dependent dopamine transporter (Homo sapiens) (UniProt Q01959). The data set is described as follows: Inhibition of dopamine transporter at 10 uM by radioligand displacement assay. The procedure, abridged:
(§2)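 Off-target panel: radioligand binding to each receptor, channel or transporter with test compound at 10 µM; activity reported as percent inhibition of specific binding. At least 6 control wells with or without vehicle per assay. Inhibition of 50% or greater counted as a positive response.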

The target of data set [11] is Adenosine receptor A1 (Homo sapiens) (UniProt P30542). The data set can be described thus: Inhibition of adenosine A1 receptor at 10 uM by radioligand displacement assay. A digest of the protocol:
as §1

The target in data set [12] is Adenosine receptor A3 (Homo sapiens) (UniProt P0DMS8). The data set can be described thus: Inhibition of adenosine A3 receptor at 10 uM by radioligand displacement assay. A digest of the protocol:
as §2

A short description of data set [13]: Inhibition of alpha2 adrenergic receptor at 10 uM by radioligand displacement assay. The procedure, abridged:
as §2

Data set [14] concerns the target Type-1 angiotensin II receptor (Homo sapiens) (UniProt P30556). The data set is described as follows: Inhibition of AT1 receptor at 10 uM by radioligand displacement assay. The procedure, abridged:
as §1

Data set [15] deals with Mus musculus. The data set can be described thus: Toxicity in CD1 mouse assessed as adverse effect in liver at 10 mg/kg, iv qd administered for 5 days. The format is organism-based. Also on record: dose 10 mg/kg, route intravenous. The conditions noted are these: in vivo, 120 h. The procedure, abridged: (§3)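 Male CD-1 mice dosed IV once daily for 5 days at 1, 10 or 50 mg/kg. Toxicity judged by histology of liver, spleen and thymus, and a no-observed-adverse-effect level (NOAEL) derived from the study.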

Data set [16] concerns Mus musculus. The data set is described as follows: Toxicity in CD1 mouse assessed as adverse effect in liver at 50 mg/kg, iv qd administered for 5 days. The format is organism-based. Set-up: dose 50 mg/kg, route intravenous. Particulars: in vivo, 120 h. A digest of the protocol:
as §3

For data set [17], the system named is Mus musculus. The data set is described as follows: Toxicity in CD1 mouse assessed as adverse effect in spleen at 10 mg/kg, iv qd administered for 5 days. The class given is organism-based. Also on record: dose 10 mg/kg, route intravenous. Particulars: in vivo, 120 h. The procedure, abridged: as §3
The subject of data set [18] is Mus musculus. The data set can be described thus: Toxicity in CD1 mouse assessed as adverse effect in spleen at 50 mg/kg, iv qd administered for 5 days. The format is organism-based. Also on record: dose 50 mg/kg, route intravenous. Particulars: in vivo, 120 h. A digest of the protocol: as §3
For data set [19], the system named is Mus musculus. The data set can be described thus: Toxicity in CD1 mouse assessed as adverse effect in thymus at 10 mg/kg, iv qd administered for 5 days. Also on record: dose 10 mg/kg, route intravenous. The conditions noted are these: in vivo, 120 h. The class given is organism-based. The procedure, abridged:
as §3

The subject of data set [20] is Mus musculus. The data set is described as follows: Toxicity in CD1 mouse assessed as adverse effect in thymus at 50 mg/kg, iv qd administered for 5 days. Set-up: dose 50 mg/kg, route intravenous. The format is organism-based. Particulars: in vivo, 120 h. A digest of the protocol:
as §3

The nature of data set [21]: Toxicity in iv dosed CD1 mouse administered qd for 5 days. The class given is organism-based. Particulars: in vivo. A digest of the protocol:
as §3

Data set [22] concerns Mus musculus. The data set is described as follows: Antiasthamatic activity against ovalbumin-induced asthma in ovalbumin-sensitized BALB/c mouse assessed as inhibition of methacholine-induced bronchoconstriction at 1 mg/kg, iv administered 24 hrs prior to methacholine-challenge by plethysmography. Set-up: dose 1 mg/kg. The class given is functional, organism-based. The procedure, abridged:
(§4)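 Mice made asthmatic by ovalbumin exposure. A single 1 mg/kg IV dose was given 24 h before aerosolized methacholine challenge. Controls received IV PBS vehicle or three inhaled doses of Combivent (5.2 mg/kg albuterol + 0.9 mg/kg ipratropium) at 48, 24 and 1 h before challenge. Bronchoconstriction was read by whole-body plethysmography, and eosinophils were counted in BALF. Data are mean ± SEM, 10 mice per group.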

Data set [23] has as its system Mus musculus. The data set can be described thus: Antiasthamatic activity against ovalbumin-induced asthma in ovalbumin-sensitized BALB/c mouse assessed as inhibition of methacholine-induced eosinophil infiltration in bronchoalveolar lavage fluid at 1 mg/kg, iv administered 24 hrs prior to methacholine-challenge by light microscopy. The format is functional, organism-based. Also on record: dose 1 mg/kg. The conditions noted are these: Lung. The procedure, abridged:
as §4

Data set [24] deals with Mus musculus. The data set is described as follows: Toxicity in CD1 mouse assessed as adverse effect in thymus iv qd administered for 5 days. Particulars: in vivo, 120 h.

Consider two molecules from ChEMBL document CHEMBL2010673, “Structure-activity relationship of pyrrole based S-nitrosoglutathione reductase inhibitors: carboxamide modification” (Bioorg Med Chem Lett, 2012).

The source made the active and inactive calls. No cut-off for these calls is given here.

What is called NOAEL is the highest dose or exposure tested at which no adverse effect was seen.

Adenosine receptor A1 (Homo sapiens), sequence (P30542 whole entry): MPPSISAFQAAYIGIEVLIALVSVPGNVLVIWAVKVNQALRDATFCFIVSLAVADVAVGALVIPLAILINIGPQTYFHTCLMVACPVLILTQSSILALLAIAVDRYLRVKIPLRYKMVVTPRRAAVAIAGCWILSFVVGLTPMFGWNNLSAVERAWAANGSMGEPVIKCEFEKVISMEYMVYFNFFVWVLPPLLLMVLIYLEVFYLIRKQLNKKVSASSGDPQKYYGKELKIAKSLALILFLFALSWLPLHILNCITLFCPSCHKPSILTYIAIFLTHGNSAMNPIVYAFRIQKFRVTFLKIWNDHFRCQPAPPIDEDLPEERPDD
Melanocortin receptor 4 (Homo sapiens), sequence (P32245 whole entry): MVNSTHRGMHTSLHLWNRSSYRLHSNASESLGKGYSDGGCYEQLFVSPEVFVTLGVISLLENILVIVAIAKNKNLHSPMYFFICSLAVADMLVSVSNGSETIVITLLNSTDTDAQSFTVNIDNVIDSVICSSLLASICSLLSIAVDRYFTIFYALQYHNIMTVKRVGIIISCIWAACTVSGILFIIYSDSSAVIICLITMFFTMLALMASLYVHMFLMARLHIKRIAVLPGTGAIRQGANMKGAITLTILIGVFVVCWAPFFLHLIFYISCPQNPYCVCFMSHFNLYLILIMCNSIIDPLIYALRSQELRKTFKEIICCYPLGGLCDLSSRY
Kappa-type opioid receptor (Homo sapiens), sequence (P41145 whole entry): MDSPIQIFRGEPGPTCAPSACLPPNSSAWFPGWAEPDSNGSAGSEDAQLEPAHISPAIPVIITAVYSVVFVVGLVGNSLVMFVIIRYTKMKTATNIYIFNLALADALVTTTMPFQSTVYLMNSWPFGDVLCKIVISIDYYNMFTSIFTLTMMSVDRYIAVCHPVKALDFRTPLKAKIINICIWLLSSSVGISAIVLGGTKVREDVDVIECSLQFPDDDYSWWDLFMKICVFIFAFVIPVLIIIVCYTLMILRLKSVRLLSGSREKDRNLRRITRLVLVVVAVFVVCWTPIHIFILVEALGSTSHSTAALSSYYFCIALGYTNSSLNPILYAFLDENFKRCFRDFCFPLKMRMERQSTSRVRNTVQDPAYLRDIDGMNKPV
Sodium-dependent dopamine transporter (Homo sapiens), sequence (Q01959 whole entry): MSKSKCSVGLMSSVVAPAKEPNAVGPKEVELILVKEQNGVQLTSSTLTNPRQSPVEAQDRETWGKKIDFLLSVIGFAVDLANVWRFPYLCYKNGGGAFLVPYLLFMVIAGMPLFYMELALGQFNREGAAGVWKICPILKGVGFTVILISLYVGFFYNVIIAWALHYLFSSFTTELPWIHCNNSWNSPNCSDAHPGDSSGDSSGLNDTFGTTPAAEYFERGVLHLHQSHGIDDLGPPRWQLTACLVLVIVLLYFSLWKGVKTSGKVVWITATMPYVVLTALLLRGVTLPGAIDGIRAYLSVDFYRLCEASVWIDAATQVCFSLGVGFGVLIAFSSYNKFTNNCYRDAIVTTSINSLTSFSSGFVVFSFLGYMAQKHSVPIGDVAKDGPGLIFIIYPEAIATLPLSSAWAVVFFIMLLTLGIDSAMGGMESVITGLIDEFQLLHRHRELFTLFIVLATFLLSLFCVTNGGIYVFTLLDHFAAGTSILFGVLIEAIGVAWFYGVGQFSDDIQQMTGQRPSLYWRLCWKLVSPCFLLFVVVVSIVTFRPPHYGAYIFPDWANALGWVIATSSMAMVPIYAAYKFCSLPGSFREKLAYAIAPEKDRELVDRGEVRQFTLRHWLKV
5-hydroxytryptamine receptor 1B (Homo sapiens), sequence (P28222 whole entry): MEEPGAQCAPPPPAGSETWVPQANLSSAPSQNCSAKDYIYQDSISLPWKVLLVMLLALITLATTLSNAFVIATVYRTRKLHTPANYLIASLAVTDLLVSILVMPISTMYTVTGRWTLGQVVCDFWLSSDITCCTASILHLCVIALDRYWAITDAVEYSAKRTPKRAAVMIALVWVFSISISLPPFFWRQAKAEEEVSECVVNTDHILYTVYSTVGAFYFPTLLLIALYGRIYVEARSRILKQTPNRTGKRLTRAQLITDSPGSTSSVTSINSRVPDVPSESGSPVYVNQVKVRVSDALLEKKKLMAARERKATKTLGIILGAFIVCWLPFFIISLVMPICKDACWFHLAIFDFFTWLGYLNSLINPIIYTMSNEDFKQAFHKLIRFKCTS
5-hydroxytryptamine receptor 2B (Homo sapiens), sequence (P41595 whole entry): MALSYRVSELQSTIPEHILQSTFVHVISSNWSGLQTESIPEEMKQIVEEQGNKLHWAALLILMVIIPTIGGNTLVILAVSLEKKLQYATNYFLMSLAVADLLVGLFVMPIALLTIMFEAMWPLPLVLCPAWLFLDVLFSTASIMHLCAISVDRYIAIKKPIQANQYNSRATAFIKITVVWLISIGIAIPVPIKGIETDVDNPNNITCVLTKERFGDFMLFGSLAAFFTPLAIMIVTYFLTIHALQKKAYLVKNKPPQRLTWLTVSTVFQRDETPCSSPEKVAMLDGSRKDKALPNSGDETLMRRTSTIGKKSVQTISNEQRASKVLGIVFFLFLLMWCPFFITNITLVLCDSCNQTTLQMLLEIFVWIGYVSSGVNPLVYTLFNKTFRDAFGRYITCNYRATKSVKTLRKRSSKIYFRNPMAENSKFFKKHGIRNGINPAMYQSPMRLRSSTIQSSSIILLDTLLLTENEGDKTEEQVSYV
Adenosine receptor A3 (Homo sapiens), sequence (P0DMS8 whole entry): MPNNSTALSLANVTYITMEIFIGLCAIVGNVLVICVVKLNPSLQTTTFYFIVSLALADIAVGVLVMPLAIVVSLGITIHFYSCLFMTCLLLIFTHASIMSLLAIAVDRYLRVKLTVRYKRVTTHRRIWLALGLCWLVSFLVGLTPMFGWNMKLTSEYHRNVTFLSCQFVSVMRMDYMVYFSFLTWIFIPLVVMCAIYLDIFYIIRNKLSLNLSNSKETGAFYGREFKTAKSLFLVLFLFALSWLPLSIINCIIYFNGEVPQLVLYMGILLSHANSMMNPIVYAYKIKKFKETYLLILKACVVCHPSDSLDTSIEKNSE
Type-1 angiotensin II receptor (Homo sapiens), sequence (P30556 whole entry): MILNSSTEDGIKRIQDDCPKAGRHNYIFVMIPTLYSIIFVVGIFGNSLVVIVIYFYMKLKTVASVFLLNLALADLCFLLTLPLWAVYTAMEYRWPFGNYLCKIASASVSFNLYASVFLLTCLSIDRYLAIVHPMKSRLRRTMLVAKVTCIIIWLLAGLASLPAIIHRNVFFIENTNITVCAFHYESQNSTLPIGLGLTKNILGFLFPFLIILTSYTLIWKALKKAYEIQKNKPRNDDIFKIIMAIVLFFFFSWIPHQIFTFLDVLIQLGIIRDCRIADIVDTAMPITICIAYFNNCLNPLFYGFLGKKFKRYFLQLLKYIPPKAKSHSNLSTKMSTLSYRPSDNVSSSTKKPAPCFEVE
D(2) dopamine receptor (Homo sapiens), sequence (P14416 whole entry): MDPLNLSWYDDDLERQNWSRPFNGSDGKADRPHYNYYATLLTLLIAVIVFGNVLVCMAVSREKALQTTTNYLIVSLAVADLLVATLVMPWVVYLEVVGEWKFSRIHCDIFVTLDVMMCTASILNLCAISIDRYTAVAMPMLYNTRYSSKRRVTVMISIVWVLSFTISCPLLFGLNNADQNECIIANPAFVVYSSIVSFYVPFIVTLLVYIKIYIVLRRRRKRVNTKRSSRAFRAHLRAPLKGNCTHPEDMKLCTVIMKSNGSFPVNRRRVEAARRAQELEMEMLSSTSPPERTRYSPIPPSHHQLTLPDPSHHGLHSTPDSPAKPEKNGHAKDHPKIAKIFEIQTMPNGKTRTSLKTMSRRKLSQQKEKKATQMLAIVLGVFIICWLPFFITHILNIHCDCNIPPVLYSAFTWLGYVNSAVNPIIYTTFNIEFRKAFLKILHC
Nociceptin receptor (Homo sapiens), sequence (P41146 whole entry): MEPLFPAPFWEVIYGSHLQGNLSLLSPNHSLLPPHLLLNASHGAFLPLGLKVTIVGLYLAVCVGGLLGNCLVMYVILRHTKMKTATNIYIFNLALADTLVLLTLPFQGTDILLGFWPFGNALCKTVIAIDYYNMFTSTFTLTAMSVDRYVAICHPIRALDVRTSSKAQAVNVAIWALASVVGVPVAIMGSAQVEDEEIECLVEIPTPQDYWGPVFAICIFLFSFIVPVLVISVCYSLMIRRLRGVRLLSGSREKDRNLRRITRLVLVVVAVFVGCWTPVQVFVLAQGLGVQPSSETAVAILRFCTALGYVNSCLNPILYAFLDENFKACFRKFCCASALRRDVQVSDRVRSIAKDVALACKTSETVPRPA

For the molecule `Cc1cc(NS(C)(=O)=O)ccc1-n1c(CCC(=O)O)ccc1-c1ccc(-n2ccnc2)cc1`, the inhibition result in data set [1], in data set [2], in data set [3], in data set [4], in data set [5] and in [6] was “inactive” in each case. Also, the inhibition entry in data set [7], in [8], in [9], in [10], in data set [11] and in data set [12] was “inactive” throughout. The inhibition result in data set [13] and in [14] was “inactive” throughout.

With `Cc1cc(NS(C)(=O)=O)ccc1-n1c(CCC(=O)O)ccc1-c1ccc(-n2ccnc2C)s1`, the inhibition result in [1], in data set [2], in data set [3], in data set [4], in data set [5] and in [6] was “inactive” each time. Moreover, the inhibition result in [7], in data set [8], in data set [9], in data set [10], in [11] and in data set [12] was “inactive” throughout. Besides, the inhibition result in data set [13] and in [14] was “inactive” each time. Besides, the Activity entry in data set [15], in data set [16], in [17], in [18], in data set [19] and in data set [20] was “Toxic” in each case. The Activity entry in [24] is reported as “Toxic”. The NOAEL at 120 h in data set [21] is 1 mg/kg/day. Also, the result in [22] and in data set [23] was Active.
